# In publication PMC6176371 (Oncology Letters, 2018):
# Entries after “also recorded” stand apart in the source; their conditions may differ. Like-named read-outs stand apart in the source and are kept apart here.
# Columns and labels:
# KB cells = experiment: cells; type: cell-based; details: Homo sapiens, read-out: IC50 ± SD
# KB/VCR cells = experiment: cells; type: cell-based; details: Homo sapiens, read-out: IC50 ± SD
# heart tissues = experiment: TUNEL assay of heart tissues; type: in vivo; details: male and female Balb/c mice
# Method in brief: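 Heart tissue came from the 3-week mouse study: vehicle; test compound 100 mg/kg gavage twice weekly; ADM 20 mg/kg i.p. on day 6; combination. Paraffin sections (4 µm) were stained with an in situ TUNEL kit, and positive cells were counted in three random fields per slide by light microscopy. Percent apoptotic cells was compared by one-way ANOVA with Dunnett's test.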
# CYP3A4 = CYP3A4 (Homo sapiens, UniProt P08684); experiment: CYP inhibition in pooled human liver microsomes, CYP3A4; type: biochemical
# CYP1A2 = biological target: T1, CYP1A2 (Homo sapiens, UniProt P05177); experiment: CYP inhibition in pooled human liver microsomes, CYP1A2; type: biochemical
# T1 sequence (P05177 1-516): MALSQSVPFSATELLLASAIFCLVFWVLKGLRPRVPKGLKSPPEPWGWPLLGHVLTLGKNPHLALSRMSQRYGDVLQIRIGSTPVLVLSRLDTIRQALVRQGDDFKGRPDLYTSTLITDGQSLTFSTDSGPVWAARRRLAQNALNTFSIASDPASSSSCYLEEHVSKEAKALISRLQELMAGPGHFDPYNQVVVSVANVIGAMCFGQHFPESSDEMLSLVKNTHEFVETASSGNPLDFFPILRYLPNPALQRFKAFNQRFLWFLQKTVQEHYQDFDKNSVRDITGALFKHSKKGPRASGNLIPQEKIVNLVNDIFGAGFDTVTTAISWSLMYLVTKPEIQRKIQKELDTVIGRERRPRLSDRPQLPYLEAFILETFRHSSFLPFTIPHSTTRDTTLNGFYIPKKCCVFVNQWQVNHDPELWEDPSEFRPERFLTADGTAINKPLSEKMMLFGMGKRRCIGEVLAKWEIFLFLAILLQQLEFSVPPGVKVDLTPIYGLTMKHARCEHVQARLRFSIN
# CYP2B6 = biological target: T2, CYP2B6 (Homo sapiens, UniProt P20813); experiment: CYP inhibition in pooled human liver microsomes, CYP2B6; type: biochemical; details: CYP2B6, Bupropion hydroxylation
# T2 sequence (P20813 1-491): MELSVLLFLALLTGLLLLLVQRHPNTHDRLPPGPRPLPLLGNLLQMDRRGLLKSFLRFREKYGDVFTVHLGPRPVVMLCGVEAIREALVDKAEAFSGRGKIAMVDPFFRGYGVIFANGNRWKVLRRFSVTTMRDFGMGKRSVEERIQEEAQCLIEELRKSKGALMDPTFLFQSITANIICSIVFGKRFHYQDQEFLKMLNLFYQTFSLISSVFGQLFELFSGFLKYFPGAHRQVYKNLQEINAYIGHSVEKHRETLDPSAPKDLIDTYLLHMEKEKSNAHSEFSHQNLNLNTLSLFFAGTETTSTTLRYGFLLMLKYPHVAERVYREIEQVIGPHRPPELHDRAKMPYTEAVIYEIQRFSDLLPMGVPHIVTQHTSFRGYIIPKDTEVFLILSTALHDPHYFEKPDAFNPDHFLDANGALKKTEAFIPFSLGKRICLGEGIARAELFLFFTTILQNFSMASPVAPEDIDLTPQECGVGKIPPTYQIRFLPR
# CYP2C8 = biological target: T3, CYP2C8 (Homo sapiens, UniProt P10632); experiment: CYP inhibition in pooled human liver microsomes, CYP2C8; type: biochemical; details: CYP2C8, Amodiaquine N-deethylation
# T3 sequence (P10632 1-490): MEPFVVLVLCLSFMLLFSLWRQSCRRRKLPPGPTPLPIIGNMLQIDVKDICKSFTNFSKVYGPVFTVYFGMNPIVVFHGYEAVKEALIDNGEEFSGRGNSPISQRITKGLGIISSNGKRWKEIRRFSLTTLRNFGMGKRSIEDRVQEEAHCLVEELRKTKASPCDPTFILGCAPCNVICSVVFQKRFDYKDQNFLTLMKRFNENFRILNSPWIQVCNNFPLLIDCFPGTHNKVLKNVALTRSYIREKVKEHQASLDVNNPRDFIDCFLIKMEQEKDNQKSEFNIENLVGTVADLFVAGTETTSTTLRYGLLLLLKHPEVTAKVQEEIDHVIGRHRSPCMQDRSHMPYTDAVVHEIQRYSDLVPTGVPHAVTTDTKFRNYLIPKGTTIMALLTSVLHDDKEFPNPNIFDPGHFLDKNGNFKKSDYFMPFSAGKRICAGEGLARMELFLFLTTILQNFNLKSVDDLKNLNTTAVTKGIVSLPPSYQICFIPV
# CYP2C9 = CYP2C9 (Homo sapiens, UniProt P11712); experiment: CYP inhibition in pooled human liver microsomes, CYP2C9; type: biochemical
# CYP2D6 = CYP2D6 (Homo sapiens, UniProt P10635); experiment: CYP inhibition in pooled human liver microsomes, CYP2D6; type: biochemical; details: CYP2D6, Dextromethorphandextrorphan
# [1] = Pharmacokinetic study, oral and i.v. administration; type: in vivo, SD rats
# Method in brief: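 Adult male SD rats got a single 10 mg/kg dose by tail-vein injection or oral gavage. Blood was drawn from three rats predose and at 0.083–24 h; plasma was frozen at −80°C. Plasma was deproteinized with methanol containing 250 nM internal standard for LC/MS/MS. PK parameters came from a noncompartmental i.v.-bolus model.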
# Balb/c mice = experiment: Maximum tolerant dosage, single high-dose PPD12; type: in vivo; details: 1 g/kg PPD12
# Method in brief: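 Single oral gavage of test compound at 1 g/kg to Balb/c mice to assess tolerability of a single high dose.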
# CYP2C19 = CYP2C19 (Homo sapiens, UniProt P33261); details: CYP2C19, S-mephenytoin4′-hydroxylation, human liver microsomes
# Chain of CYP2C19 (P33261 whole entry): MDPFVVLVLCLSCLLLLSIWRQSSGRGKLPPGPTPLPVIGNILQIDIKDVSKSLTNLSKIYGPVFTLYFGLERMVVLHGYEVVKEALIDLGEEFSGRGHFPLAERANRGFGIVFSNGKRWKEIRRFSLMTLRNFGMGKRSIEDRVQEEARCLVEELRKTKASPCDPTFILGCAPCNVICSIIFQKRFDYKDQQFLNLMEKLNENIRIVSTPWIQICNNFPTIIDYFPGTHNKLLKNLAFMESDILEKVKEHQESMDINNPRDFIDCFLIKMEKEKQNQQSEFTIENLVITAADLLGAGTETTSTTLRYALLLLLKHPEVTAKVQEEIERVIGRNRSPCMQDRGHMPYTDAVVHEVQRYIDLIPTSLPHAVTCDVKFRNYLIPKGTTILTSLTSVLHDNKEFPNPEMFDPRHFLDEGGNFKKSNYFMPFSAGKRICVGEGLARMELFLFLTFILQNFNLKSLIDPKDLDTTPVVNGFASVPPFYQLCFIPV
# Chain of CYP2C9 (P11712 whole entry): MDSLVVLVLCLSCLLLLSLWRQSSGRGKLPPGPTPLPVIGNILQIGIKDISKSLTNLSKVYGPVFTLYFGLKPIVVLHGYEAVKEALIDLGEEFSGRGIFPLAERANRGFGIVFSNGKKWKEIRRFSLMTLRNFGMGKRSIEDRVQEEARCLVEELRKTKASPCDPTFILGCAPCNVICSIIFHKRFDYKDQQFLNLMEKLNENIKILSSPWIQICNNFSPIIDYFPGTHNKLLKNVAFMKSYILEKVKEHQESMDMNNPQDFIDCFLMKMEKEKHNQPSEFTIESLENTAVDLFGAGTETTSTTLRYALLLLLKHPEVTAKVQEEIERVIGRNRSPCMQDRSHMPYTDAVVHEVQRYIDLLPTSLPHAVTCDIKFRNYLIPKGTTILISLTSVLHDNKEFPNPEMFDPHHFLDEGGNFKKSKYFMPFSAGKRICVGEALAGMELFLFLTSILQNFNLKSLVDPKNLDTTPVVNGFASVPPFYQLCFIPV
# Chain of CYP3A4 (P08684 whole entry): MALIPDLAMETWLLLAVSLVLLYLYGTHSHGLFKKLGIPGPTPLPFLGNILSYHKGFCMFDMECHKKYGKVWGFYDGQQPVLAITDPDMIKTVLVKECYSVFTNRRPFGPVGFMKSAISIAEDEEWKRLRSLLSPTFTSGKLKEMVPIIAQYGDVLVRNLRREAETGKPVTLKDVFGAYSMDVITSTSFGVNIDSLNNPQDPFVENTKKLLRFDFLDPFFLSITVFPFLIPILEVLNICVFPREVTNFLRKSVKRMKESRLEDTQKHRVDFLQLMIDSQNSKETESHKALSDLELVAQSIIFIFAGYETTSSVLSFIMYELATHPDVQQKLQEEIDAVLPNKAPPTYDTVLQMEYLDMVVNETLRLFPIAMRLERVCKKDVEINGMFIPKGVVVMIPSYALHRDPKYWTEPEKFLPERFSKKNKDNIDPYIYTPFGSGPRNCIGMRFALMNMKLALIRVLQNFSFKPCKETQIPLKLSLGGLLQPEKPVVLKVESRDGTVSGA
# Chain of CYP2D6 (P10635 whole entry): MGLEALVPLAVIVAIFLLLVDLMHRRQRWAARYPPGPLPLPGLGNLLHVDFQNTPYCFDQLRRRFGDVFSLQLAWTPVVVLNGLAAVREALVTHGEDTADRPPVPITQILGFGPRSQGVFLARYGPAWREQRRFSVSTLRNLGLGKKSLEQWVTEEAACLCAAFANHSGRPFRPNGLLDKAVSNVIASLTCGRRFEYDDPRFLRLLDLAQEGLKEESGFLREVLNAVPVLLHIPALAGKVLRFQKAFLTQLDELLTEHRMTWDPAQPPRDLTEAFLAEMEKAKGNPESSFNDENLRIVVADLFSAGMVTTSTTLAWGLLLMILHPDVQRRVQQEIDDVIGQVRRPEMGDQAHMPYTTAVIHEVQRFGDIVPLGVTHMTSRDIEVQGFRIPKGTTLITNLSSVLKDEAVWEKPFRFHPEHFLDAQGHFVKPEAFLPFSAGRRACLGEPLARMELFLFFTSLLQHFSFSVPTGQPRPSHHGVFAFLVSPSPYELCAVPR
smiles,measurement,setting,value
"COc1cccc2c1C(=O)c1c(O)c3c(c(O)c1C2=O)C[C@@](O)(C(=O)CO)C[C@@H]3O[C@H]1C[C@H](N)[C@H](O)[C@H](C)O1 [ADM, Adriamycin]",IC50,KB cells; 24 h,2.38 µM
same,IC50,KB cells; 48 h,0.39 µM
same,IC50,KB cells; 72 h,0.0713 µM
same,IC50,KB cells; 96 h,0.0351 µM
same,IC50,KB/VCR cells; 24 h,151 µM
same,IC50,KB/VCR cells; 48 h,4.78 µM
same,IC50,KB/VCR cells; 72 h,1.52 µM
same,IC50,KB/VCR cells; 96 h,1.19 µM
same,apoptotic cells in heart tissues (TUNEL) compared to the control group,heart tissues,significant increase in apoptosis
CC1(C)[C@@H](O)CC[C@]2(C)[C@H]3C[C@@H](O)[C@@H]4[C@@H]([C@@](C)(O)CCCNCc5ccccc5)CC[C@@]4(C)[C@]3(C)CC[C@@H]12 [PPD12],IC50,"CYP3A4; CYP3A4, Midazolam 1′-hydroxylation",1.03 µM
same,IC50,"CYP3A4; CYP3A4, Testosterone 6-β-hydroxylation",8.43 µM
same,IC50,"CYP1A2; CYP1A2, Phenacetin 0-deethylation",> 33 µM
same,inhibition of CYP1A2-mediated phenacetin 0-deethylation,CYP1A2; at 33 µM,negligible inhibition
same,IC50,CYP2B6,2.21 µM
same,IC50,CYP2C8,9.57 µM
same,IC50,"CYP2C9; CYP2C9, Diclofenac4′-hydroxylation",> 33 µM
same,inhibition of CYP2C9-mediated diclofenac4′-hydroxylation,CYP2C9; at 33 µM,negligible inhibition
same,IC50,CYP2D6,11.8 µM
same,oral absolute bioavailability,"[1]; male SD rats, 10 mg/kg oral vs i.v.",114.41±22.24%
same,bioavailability by oral administration,[1]; mouse model (so in the source),~100%
same,lethal effects / tolerability of a single high dosage,Balb/c mice,did not observe any lethal effects; also recorded: well tolerated
same,apoptotic cells in heart tissues (TUNEL) compared to the control group,heart tissues,no obvious difference in apoptotic cells
same,IC50,CYP2C19,15 µM
